Ki and IC50 data for eleven molecules are collected here from ChEMBL document CHEMBL1137969, “Subtype-selective nicotinic receptor antagonists: potential as tobacco use cessation agents” (Bioorg Med Chem Lett, 2004).

The target in test [1] is Neuronal acetylcholine receptor subunit alpha-7 (Rattus norvegicus, UniProt Q05941). The experiment in a line: Inhibition of [3H]-MLA binding to Nicotinic acetylcholine receptor alpha-7 in rat brain membranes; NA= Not active. Format: cell membranes. The method in brief:
(§1)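 Rat whole brain minus cortex and cerebellum, homogenized in HEPES buffer (pH 7.5), washed by repeated 25,000g spins with one 37 °C 10-min incubation, stored at −70 °C. Membranes ([…]) incubated 60 min at room temperature with 3 nM radioligand plus analogue ([…]) in HEPES assay buffer with 50 mM Tris. Nonspecific binding defined with […] MLA, respectively. PEI-soaked GF/B filtration. Four independent experiments.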

The species named for test [2] is Rattus norvegicus. The experiment in a line: Inhibitory activity against nAChR mediated nicotine-evoked [3H]DA overflow using rat striatal slices. It counts as functional, organism-based. The method in brief: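 Rat striatal slices preincubated in oxygenated Krebs' buffer (pH 7.4) at 34 °C, loaded with [³H]DA during the last 30 min of the 60-min incubation. Slices then superfused at 34 °C with buffer containing nomifensine and pargyline. Nicotine-evoked overflow was normalized to slice tritium content, using a repeated-measures design.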

The target in test [3] is T1, Neuronal acetylcholine receptor; alpha4/beta2 (Rattus norvegicus, UniProt P09483+P12390). The test can be described thus: Inhibition of [3H]nicotine binding to Nicotinic acetylcholine receptor alpha4-beta2 in rat brain membranes; NA= Not active. Format: cell membranes. The method in brief:
as §1

The target in test [4] is T1, Neuronal acetylcholine receptor; alpha4/beta2. The experiment in a line: Inhibition of [3H]nicotine binding to Nicotinic acetylcholine receptor alpha4-beta2 in rat brain membranes. It counts as cell membranes. The method in brief: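 Rat whole-brain membranes (cortex and cerebellum removed), washed by repeated centrifugation and stored at −70 °C. Incubated with 3 nM [³H]nicotine and a range of analogue concentrations in pH 7.5 HEPES-based buffer with Tris, 60 min at room temperature. Nonspecific binding defined with nicotine. Filtration on PEI-soaked GF/B filters, scintillation counting. Ki is the mean of four independent experiments with standard error.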

The species entered for test [5] is Rattus norvegicus. The experiment in a line: Inhibitory activity against nAChR mediated nicotine-evoked [3H]DA overflow using rat striatal slices; Not determined. Format: functional, organism-based. The method in brief: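 Rat striatal slices (4–6 mg) preincubated 60 min in oxygenated Krebs' buffer, pH 7.4, at 34 °C, […] [³H]DA (final) over the last 30 min. Slices then superfused at 1 mL/min, 34 °C, with nomifensine and pargyline present. Fractional release normalized to slice total tritium. Intrinsic and inhibitory activity measured on slices from the same rat. Means of 3–6 experiments.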

The Ki is a dissociation constant, usually derived from enzyme kinetics or from competition with a known ligand. Low values mean tighter binding, high ones weaker binding. The IC50 is the concentration at which inhibition is half-maximal. High values mean weaker potency, low ones greater potency.

Sequence of Neuronal acetylcholine receptor subunit alpha-7 (Q05941 whole entry): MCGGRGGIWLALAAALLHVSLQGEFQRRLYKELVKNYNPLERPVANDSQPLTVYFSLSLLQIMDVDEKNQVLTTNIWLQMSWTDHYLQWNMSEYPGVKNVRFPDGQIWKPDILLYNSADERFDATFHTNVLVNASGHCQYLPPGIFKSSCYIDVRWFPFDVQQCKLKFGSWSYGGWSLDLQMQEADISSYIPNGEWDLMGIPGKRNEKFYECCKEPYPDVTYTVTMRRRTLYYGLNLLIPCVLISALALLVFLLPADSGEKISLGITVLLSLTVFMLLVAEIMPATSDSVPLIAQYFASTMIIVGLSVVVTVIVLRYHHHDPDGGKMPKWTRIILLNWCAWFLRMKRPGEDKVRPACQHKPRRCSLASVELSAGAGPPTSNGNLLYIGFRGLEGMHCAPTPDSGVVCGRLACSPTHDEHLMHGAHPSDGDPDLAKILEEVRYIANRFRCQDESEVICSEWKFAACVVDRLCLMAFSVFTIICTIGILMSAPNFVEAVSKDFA
T1 sequence (P09483 whole entry): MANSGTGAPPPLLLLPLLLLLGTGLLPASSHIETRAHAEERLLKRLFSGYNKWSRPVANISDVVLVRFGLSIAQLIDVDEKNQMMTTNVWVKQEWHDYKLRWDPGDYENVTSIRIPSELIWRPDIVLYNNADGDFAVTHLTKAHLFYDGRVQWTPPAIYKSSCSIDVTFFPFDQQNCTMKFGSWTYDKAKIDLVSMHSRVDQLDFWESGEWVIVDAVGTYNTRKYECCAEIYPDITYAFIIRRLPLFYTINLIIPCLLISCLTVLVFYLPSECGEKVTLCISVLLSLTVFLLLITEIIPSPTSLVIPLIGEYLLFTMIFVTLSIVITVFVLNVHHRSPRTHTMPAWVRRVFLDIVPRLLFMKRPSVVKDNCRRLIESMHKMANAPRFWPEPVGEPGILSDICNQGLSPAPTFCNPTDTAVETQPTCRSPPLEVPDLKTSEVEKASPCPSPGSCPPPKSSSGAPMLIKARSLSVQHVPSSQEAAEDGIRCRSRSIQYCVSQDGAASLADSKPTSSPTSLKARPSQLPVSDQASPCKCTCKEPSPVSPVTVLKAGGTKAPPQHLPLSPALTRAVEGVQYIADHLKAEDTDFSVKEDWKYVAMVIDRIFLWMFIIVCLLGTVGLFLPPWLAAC
T1 sequence (P12390 whole entry): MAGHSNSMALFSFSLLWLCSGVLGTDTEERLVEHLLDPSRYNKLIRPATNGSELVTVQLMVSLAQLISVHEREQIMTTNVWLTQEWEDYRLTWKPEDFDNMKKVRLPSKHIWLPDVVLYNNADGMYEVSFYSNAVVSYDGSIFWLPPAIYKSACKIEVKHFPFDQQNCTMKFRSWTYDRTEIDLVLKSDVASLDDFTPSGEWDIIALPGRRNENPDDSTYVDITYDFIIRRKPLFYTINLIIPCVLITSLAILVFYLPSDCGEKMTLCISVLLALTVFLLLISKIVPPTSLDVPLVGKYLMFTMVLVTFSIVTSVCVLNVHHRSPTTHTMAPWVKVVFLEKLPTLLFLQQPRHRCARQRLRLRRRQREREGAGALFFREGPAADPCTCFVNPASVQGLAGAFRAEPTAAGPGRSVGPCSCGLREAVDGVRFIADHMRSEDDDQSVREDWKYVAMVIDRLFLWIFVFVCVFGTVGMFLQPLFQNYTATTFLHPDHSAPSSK

Consider `Cc1ccc[n+](CCCCCCCCC[n+]2cccc(C)c2)c1.[Br-].[Br-]`, for which the Ki entry in test [1] was “Not Active”.

Regarding `Cc1ccc[n+](CCCCCCCCCCC[n+]2cccc(C)c2)c1.[Br-].[Br-]`, the Ki result in test [1] was “Not Active”. This molecule displayed an IC50 in the test filed under Rattus norvegicus [2] of 610 nM.

Regarding `Cc1ccc[n+](CCCCCCCCCC[n+]2cccc(C)c2)c1.[I-].[I-]`, the inhibition constant Ki result in test [1] and in test [3] was “Not Active” in each case. Also, the 50% inhibitory concentration (IC50) in the test listed under Rattus norvegicus [2] came to 30 nM.

Turning to `CCCCCCCCC[n+]1cccc(C)c1.[I-]`, the figures for the Ki entry in test [1] and in test [4] were “Not Active” and 62000 nM, respectively.

In the case of `CCCCCCCCCCC[n+]1cccc(C)c1.[I-]`, the Ki entry in test [1] and in test [3] was “Not Active” each time.

As for `CCCCCCCCCC[n+]1cccc(C)c1.[I-]`, the Ki result in test [1] was “Not Active”; in test [4], 26000 nM. For the same molecule, inhibition in the test listed under Rattus norvegicus [2] was half-maximal at 300 nM (IC50).

On to `Cc1ccc[n+](CCCCCCCCCCCC[n+]2cccc(C)c2)c1.[Br-].[Br-]`, for which the Ki result in test [1] is “Not Active”. The molecule also registered an IC50 in the test filed under Rattus norvegicus [2] of 5 nM.

Take `CCCCCCCC[n+]1cccc(C)c1.[I-]`: the Ki result in test [1] and in test [3] was “Not Active” each time. The molecule further had an IC50 in the test filed under Rattus norvegicus [2] of 1000 nM.

Regarding `Cc1ccc[n+](CCCCCCCC[n+]2cccc(C)c2)c1.[I-].[I-]`, the Ki result in test [1] and in test [3] was “Not Active” each time. The molecule further returned an IC50 in the test listed under Rattus norvegicus [5] of 10 nM.

With `Cc1ccc[n+](CCCCCC[n+]2cccc(C)c2)c1.[I-].[I-]`, the inhibitory constant (Ki) entry in test [1] and in test [3] was “Not Active” each time. In the test filed under Rattus norvegicus [2], this molecule came in with an IC50 of 1660 nM.

In the case of `CCCCCCCCCCCC[n+]1cccc(C)c1.[I-]`, the Ki result in test [1] and in test [3] was “Not Active” in each case. This molecule registered an IC50 in the test listed under Rattus norvegicus [2] of 30 nM.
